# Bioassay records from PubChem.
# In the library only some 3.7% were active in any assay of this set; here they are far more common.
# DENV2 CPE rescue: inhibitors of DENV2 cytopathic effect, primary screen, cell-based, plate reader, single concentration; DENV2-infected cells, cytopathic effect rescue; CPE inhibition, % at 9.99 µM; 1.7% of 350,000 active; AID 651640, 2012; in the data active = CPE inhibition above about 20%, passing the limit was not always enough; tested in BHK-21 cells;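 also: 0% = median of neutral control wells and 100% = median of positive control wells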
# CFTR F508del cor: F508del CFTR correction, initial screen, CFBE line, single point; AID 720511, 2013; activity (quench increase), % at 7.58 µM; 0.36% of 350,000 active; CFBE cells, YFP halide quenching; stimulated with forskolin plus potentiator P3; % fluorescence drop versus neutral controls;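 active = mean added fluorescence quench of at least 8% versus neutral control, with both replicates also reaching 8%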;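 also: cells transiently co-express mutant CFTR-F508del with the halide-sensitive YFP; corrector assay measuring rescue of mutant channel to the surface after 24 h compound exposure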
# ERAP1 HTS inh: human ERAP1 aminopeptidase inhibitors, primary screen, biochemical, single point, plate reader. Endoplasmic reticulum aminopeptidase 1 (Homo sapiens), Q9NZ08. recombinant ERAP1, Leu-AMC fluorescence, 60 min. inhibition, % at 10.7 µM. 0.15% of 340,000 active;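 active = mean replicate inhibition of at least 30%, or all replicates individually reaching that 30% level; inactive = mean below 30% and not every replicate reaching it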;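 also: 0% = neutral control wells and 100% = L-leucinethiol positive control wells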
# E-sel inducer: E-selectin induction in HUVECs, primary screen, imaging, HUVEC, immunofluorescence imaging, single point; P16581; normalized: neutral wells 0, TNF-alpha wells 100; activation, % at 7.58 µM; 0.37% of 260,000 active;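 active = mean E-selectin-positive cell signal at least 10% of the positive control, reached in at least 60% of replicates, without over 20% cell loss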
# Target sequence (P16581 whole entry, looked up): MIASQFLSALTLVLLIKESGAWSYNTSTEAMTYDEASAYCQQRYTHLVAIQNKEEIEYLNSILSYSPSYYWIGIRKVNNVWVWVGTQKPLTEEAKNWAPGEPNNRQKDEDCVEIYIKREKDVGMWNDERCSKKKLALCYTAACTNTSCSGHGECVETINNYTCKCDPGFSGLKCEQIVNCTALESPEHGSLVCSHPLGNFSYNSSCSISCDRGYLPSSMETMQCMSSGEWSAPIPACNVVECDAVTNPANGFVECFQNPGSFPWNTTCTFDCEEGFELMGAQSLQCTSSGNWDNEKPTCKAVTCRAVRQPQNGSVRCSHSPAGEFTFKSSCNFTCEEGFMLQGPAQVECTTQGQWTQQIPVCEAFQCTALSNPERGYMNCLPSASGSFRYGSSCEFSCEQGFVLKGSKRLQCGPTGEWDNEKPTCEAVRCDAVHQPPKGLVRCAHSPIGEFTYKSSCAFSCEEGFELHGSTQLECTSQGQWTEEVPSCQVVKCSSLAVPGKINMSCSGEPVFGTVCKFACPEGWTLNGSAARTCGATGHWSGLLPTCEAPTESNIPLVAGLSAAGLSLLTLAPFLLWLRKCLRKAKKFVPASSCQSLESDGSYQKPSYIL
#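 Test system: HUVEC; input: 3,000 HUVEC/well; measured by: immunofluorescence imaging; read-out: % PE-positive cells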
# FGF22 binding: binders of human FGF22 protein, primary screen, FGF22 synaptogenesis inhibitor project, biophysical, thermal shift, single point | Fibroblast growth factor 22 (Homo sapiens), Q9HCT0 | recombinant FGF22 thermal shift, SYPRO orange fluorescence; percent of sucrose octasulfate shift, DMSO zero | activity (Tm shift, normalised), % at 9.99 µM | 1.5% of 340,000 active;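 active = mean Tm shift, scaled 0 neutral to 100 positive control, at about 1.3% or above, every replicate too, limit read from the data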
# Starred values were filed as active, the others as inactive; ? = inconclusive; / = no result shown.
SMILES,DENV2 CPE rescue,CFTR F508del cor,ERAP1 HTS inh,E-sel inducer,FGF22 binding
COc1ccc2c3c([nH]c2c1)[C@H](CO)N(C(=O)CN(C)C)CC31CN(Cc2ccccc2Cl)C1,33*,-7,/,-1,0
O=C([C@@H]1[C@@H](CO)[C@@H]2Cn3c(ccc(C4=CCCCC4)c3=O)[C@H]1N2)N1CCCCC1,35*,/,4,0,0
C[C@H]1CN([C@@H](C)CO)C(=O)Cc2cc(NS(=O)(=O)c3ccc(F)cc3)ccc2O[C@@H]1CN(C)C(=O)Nc1ccccc1,62*,-2,1,0,0
COc1ccc2c3c(n(C)c2c1)[C@@H](CO)N(C(=O)c1ccccn1)CC31CCN(C)CC1,35*,-3,/,0,/
CCN(C(=O)COC(=O)c1cc2c(s1)CCCC2)c1c(N)n(Cc2ccccc2)c(=O)[nH]c1=O,?,15*,3,-1,0
CC(=O)N1CCCN(Cc2nc(C3(c4ccc(C)cc4)CCCC3)no2)CC1,11,3,-5,/,0
CCCCCCCCSC1=CC(=O)C(OC)=C(OC)C1=O,71*,-5,-4,1,-1
C[C@@H]1CN([C@H](C)CO)C(=O)Cc2cc(NC(=O)Nc3cccc4ccccc34)ccc2O[C@H]1CN(C)Cc1ccc(C(=O)O)cc1,-4,-3,-15,0,0
COc1cc2ccc(=O)oc2c(O[C@@H]2O[C@H](CO)[C@@H](O)[C@H](O)[C@H]2O)c1O,0,3,59*,0,0
O=S(=O)(c1cccc2cccnc12)N1CCN(Cc2ccc(OCCO)cc2)CC1,41*,0,1,/,0
CCCN1C[C@H](C)[C@@H](OC)CN(C)C(=O)c2ccc(NC(=O)CC)cc2OC[C@H]1C,/,0,/,0,/
Cn1cnc(S(=O)(=O)N[C@@H]2CC[C@H](CC(=O)NCC3CCCCC3)O[C@@H]2CO)c1,84*,2,0,0,0
CC(C)Nc1nc(SC(C)C(=O)Nc2ccccc2)nc(N(C)C)n1 (stereo not drawn),0,1,-3,2,0
CCC(=O)N1C[C@@H](C)[C@H](OC)CN(C)C(=O)c2ccc(NC(=O)c3ccno3)cc2OC[C@@H]1C,-5,-2,0,0,0
C[C@H]1CN([C@@H](C)CO)C(=O)c2cccc(NC(=O)C3CCOCC3)c2O[C@H]1CN(C)CC1CCCCC1,44*,1,-3,4,-1
C[C@@H]1CN([C@H](C)CO)C(=O)CCCn2cc(nn2)CO[C@@H]1CN(C)C(=O)OCc1ccccc1,/,-3,/,0,/
COc1cccc(NC(=O)N(C)C[C@H]2OCc3cnnn3CCCC(=O)N([C@@H](C)CO)C[C@H]2C)c1,/,-1,/,0,/
Cc1cc(C)cc(C(=O)NC(CC(N)=O)c2ccc(N3CCC(Br)CC3)c([N+](=O)[O-])c2)c1 (stereo not drawn),?,0,1,0,0
COc1ccc2c3c([nH]c2c1)[C@H](CO)N(C(=O)Nc1ccc(F)cc1)CC31CCN(C(=O)Nc2ccccc2)CC1,21*,-1,/,0,0
COc1ccccc1S(=O)(=O)N1[C@@H]2CNC[C@H]1C2c1ccc(/C=C/c2ccccc2)cc1 (stereo partly drawn),-2,3,0,0,/
O=C(c1ccccn1)N1CC(=O)N2[C@H](CO)[C@@H](c3ccc(C#CCc4ccccc4)cc3)[C@@H]2C1,11,-3,2,1,/
CN(Cc1ccccc1)S(=O)(=O)c1ccc(OCC(=O)NCc2cccnc2)cc1,2,-2,0,0,0
COc1ccc(CC(=O)N/N=C(\C)c2cccnc2)cc1OC,-7,3,3,-1,0
O=C(CNC(=O)c1cccc(Br)c1)N/N=C/c1ccc[nH]1,-8,1,-2,/,43*
CCNC(=O)C[C@@H]1CC[C@H]2[C@@H](COc3ccc(NC(=O)Nc4c(C)noc4C)cc3C(=O)N2C)O1,?,-1,1,0,0
SMILES,DENV2 CPE rescue,CFTR F508del cor,ERAP1 HTS inh,E-sel inducer,FGF22 binding
C/C(CC(=O)Nc1ccc(C)c(Cl)c1)=N\NC(=O)c1ccco1,-6,-2,-1,/,42
C[C@@H]1CCCCO[C@@H](CN(C)S(=O)(=O)c2ccc(F)cc2)[C@@H](C)CN([C@@H](C)CO)C(=O)c2cc(NS(=O)(=O)c3ccc(F)cc3)ccc2O1,-7,3,/,0,0
COC(=O)C[C@@H]1CC[C@@H]2[C@H](COc3ccc(NC(=O)Nc4ccc(C#N)cc4)cc3C(=O)N2C)O1,-1,1,1,0,0
CCCN(C)C[C@H]1Oc2ncc(C#CC3(O)CCCC3)cc2C(=O)N([C@H](C)CO)C[C@H]1C,27*,0,2,0,0
C/C(=N\NC(=O)c1ccccc1NC(=O)c1ccc(Cl)cc1)c1ccncc1,2,4,-2,0,43*
O=C(C1CCCC1)N1CC2(C1)[C@H](c1ccccc1)[C@H](CO)N2CC1CC1,2,-2,1,0,1
COCC(=O)Nc1ccc2c(c1)C(=O)N(C)C[C@H](OC)[C@H](C)CN(C(=O)c1ccccc1)[C@@H](C)CO2,?,-4,/,0,0
O=C(Nc1ccccc1)N1CCCCN2[C@H](CO)[C@H](c3ccc(C#Cc4cccnc4)cc3)[C@@H]2C1,-2,1,1,0,0
C/C=C/c1ccc([C@H]2[C@@H](CO)N(C(C)=O)C23CN(C(=O)NC2CCCC2)C3)cc1,13,-1,3,1,/
O=C(Nc1cccc(C(=O)O)c1)/C(=C\c1ccccc1)NC(=O)c1ccco1,27*,4,-14,/,0
CCOc1ccc2oc(C(=O)NCC3CCCO3)c(C)c2c1 (stereo not drawn),64*,-2,3,/,0
Cc1nn(C)cc1NC(=O)C[C@@H]1CC[C@H]2[C@@H](COc3ccc(NC(=O)Nc4cccc(Cl)c4)cc3C(=O)N2C)O1,-4,5,0,0,0
O=C(NN=Cc1ccccc1Cl)c1ccccc1,-9,4,-2,0,0
O=C(c1ccc2c(c1)OCO2)N1CC2(C1)[C@H](c1ccccc1)[C@H](CO)N2C(=O)C1CC1,38*,-1,1,0,/
O=C(C[C@H]1CC[C@H]2[C@@H](COC[C@@H](O)CN2CC2CCCCC2)O1)NCC1CC1,27*,-2,1,0,0
C[C@@H]1CCCCO[C@H](CN(C)C(=O)c2ccncc2)[C@H](C)CN([C@H](C)CO)C(=O)c2cc(NS(=O)(=O)c3ccccc3)ccc2O1,4,-1,3,0,0
